Reference: ChEMBL document CHEMBL1143703, “Linear TMC-95-based proteasome inhibitors” (J Med Chem, 2007)
pKi: −log10 of the molar value. Residues, ends and D or L forms follow the SMILES beside them. *: point of attachment. Cbz = O=C(OCc1ccccc1)*; Boc = CC(C)(C)OC(=O)*; NHBn = c1ccc(CN*)cc1; NHPh = c1ccc(N*)cc1; Bn = c1ccc(C*)cc1

Tests used:
Oryctolagus cuniculus [1] = species on record: Oryctolagus cuniculus; assay: Inhibition of chymotrypsin-like activity of rabbit reticulocyte 20S proteasome at 100 uM
Oryctolagus cuniculus [2] = species on record: Oryctolagus cuniculus; assay: Activation of trypsin-like activity of rabbit reticulocyte 20S proteasome relative to control
In short: (§1)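 Trypsin-like site: proteasome exposed to 0.1-100 µM compound, fluorogenic substrate hydrolysis read 1 h at 37 °C in pH 7.5 20 mM Tris, 1 mM DTT, 10% glycerol without SDS; 3% DMSO final. Initial rates relative to untreated control: >100% expressed as activation factor, <100% as inhibition; Ki via Vi/V0 = 1/(1+[I]/Ki(app)) or IC50 = Ki(1+[S]/Km).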

[3] = Inhibition of chymotrypsin-like activity of rabbit reticulocyte 20S proteasome; parameters: species or system Oryctolagus cuniculus
[4] = Inhibition of post acid activity of rabbit reticulocyte 20S proteasome; parameters: species or system Oryctolagus cuniculus
Oryctolagus cuniculus [5] = species on record: Oryctolagus cuniculus; assay: Inhibition of post acid activity of rabbit reticulocyte 20S proteasome at 100 uM
Oryctolagus cuniculus [6] = species on record: Oryctolagus cuniculus; assay: Inhibition of trypsin-like activity of rabbit reticulocyte 20S proteasome at 100 uM; in short: as §1
[7] = Inhibition of trypsin-like activity of rabbit reticulocyte 20S proteasome; parameters: species or system Oryctolagus cuniculus; in short: as §1

| inhibition (Oryctolagus cuniculus [1]) [%] | Fold change (Oryctolagus cuniculus [2]) | pKi [3] | pKi [4] | inhibition (Oryctolagus cuniculus [5]) [%] | inhibition (Oryctolagus cuniculus [6]) [%] | pKi [7] | SMILES |
| --- | --- | --- | --- | --- | --- | --- | --- |
| < 20 | 1.6 | < 4.00 | 4.02 | – | – | – | CC(C)C[C@H](NC(=O)[C@H](Cc1ccc(OCc2ccccc2)cc1)NC(=O)OC(C)(C)C)C(=O)N[C@@H](Cc1c[nH]c2ccccc12)C(=O)Nc1ccc(O)cc1 |
| < 20 | 1.4 | < 4.00 | < 4.00 | < 20 | – | – | COC(=O)[C@@H]1Cc2c[nH]c3c(cccc23)-c2ccc(cc2OCc2ccccc2)C[C@H](NC(=O)OC(C)(C)C)C(=O)N[C@@H](CC(C)C)C(=O)N1 |
| < 20 | – | < 4.00 | 4.43 | < 20 | < 20 | < 4.00 | COC(=O)[C@@H]1Cc2c[nH]c3c(cccc23)-c2ccc(cc2OC)C[C@H](NC(=O)OC(C)(C)C)C(=O)N[C@@H](C)C(=O)N1 |
| < 20 | 1.9 | < 4.00 | < 4.00 | < 20 | – | – | CC(C)(C)OC(=O)N[C@@H](Cc1ccc(OCc2ccccc2)cc1)C(=O)N[C@@H](CCCN(C(=N)NC(=O)OCc1ccccc1)C(=O)OCc1ccccc1)C(=O)N[C@@H](Cc1c[nH]c2ccccc12)C(=O)NCc1ccccc1 |
| < 20 | 1.6 | < 4.00 | < 4.00 | < 20 | – | – | CC(C)(C)OC(=O)NCCCC[C@H](NC(=O)[C@H](Cc1ccc(OCc2ccccc2)cc1)NC(=O)OC(C)(C)C)C(=O)N[C@@H](Cc1c[nH]c2ccccc12)C(=O)Nc1ccccc1 (Boc-Tyr(Bn)-Lys(Boc)-Trp-NHPh) |
| < 20 | – | < 4.00 | < 4.00 | – | < 20 | < 4.00 | CCOC(=O)[C@H](Cc1c[nH]c2c(Br)cccc12)NC(=O)[C@H](CC(C)C)NC(=O)[C@H](Cc1ccc(OC)c(I)c1)NC(=O)OC(C)(C)C |
| – | – | 5.97 | < 4.00 | < 20 | – | 6.49 | NCCCC[C@H](NC(=O)[C@@H](N)Cc1ccc(OCc2ccccc2)cc1)C(=O)N[C@@H](Cc1c[nH]c2ccccc12)C(=O)NCc1ccccc1 (H-Tyr(Bn)-Lys-Trp-NHBn) |
| < 20 | – | < 4.00 | < 4.00 | < 20 | < 20 | < 4.00 | CCOC(=O)[C@H](Cc1c[nH]c2c(Br)cccc12)NC(=O)[C@H](CC(C)C)NC(=O)[C@H](Cc1ccc(OCc2ccccc2)c(I)c1)NC(=O)OC(C)(C)C |
| < 20 | 1.4 | < 4.00 | < 4.00 | 20 | – | – | CCOC(=O)[C@@H](Cc1c[nH]c2c(-c3ccc(C[C@H](NC(=O)OC(C)(C)C)C(=O)N[C@H](CC(C)C)C(=O)OC)cc3OCc3ccccc3)cccc12)NC(=O)OCc1ccccc1 |
| < 20 | 1.8 | < 4.00 | < 4.00 | < 20 | – | – | CC(C)(C)OC(=O)N[C@@H](Cc1ccc(OCc2ccccc2)cc1)C(=O)NCC(=O)N[C@@H](Cc1c[nH]c2ccccc12)C(=O)O (Boc-Tyr(Bn)-Gly-Trp-OH) |
| < 20 | – | < 4.00 | 4.02 | – | < 20 | < 4.00 | COC(=O)[C@H](Cc1c[nH]c2c(Br)cccc12)NC(=O)[C@H](C)NC(=O)[C@H](Cc1ccc(OCc2ccccc2)c(I)c1)NC(=O)OC(C)(C)C |
| – | – | 4.85 | 4.26 | – | < 20 | < 4.00 | COC(=O)[C@H](Cc1c[nH]c2c(Br)cccc12)NC(=O)[C@H](CC(N)=O)NC(=O)[C@H](Cc1ccc(OCc2ccccc2)c(I)c1)NC(=O)OC(C)(C)C |
| – | – | 5.43 | 4.65 | – | – | 6.48 | CC(C)C[C@H](NC(=O)[C@@H](N)Cc1ccc(OCc2ccccc2)cc1)C(=O)N[C@@H](Cc1c[nH]c2ccccc12)C(=O)NCCCCN |
| < 20 | 1.7 | < 4.00 | 4.50 | – | – | – | CC(C)(C)OC(=O)N[C@@H](Cc1ccc(OCc2ccccc2)cc1)C(=O)NCC(=O)N[C@@H](Cc1c[nH]c2ccccc12)C(=O)NCc1ccccc1 (Boc-Tyr(Bn)-Gly-Trp-NHBn) |
| – | – | 5.92 | 6.22 | – | – | 5.41 | CC(C)(C)OC(=O)N[C@@H](Cc1ccc(O)cc1)C(=O)N[C@@H](CCCNC(=N)N)C(=O)N[C@@H](Cc1c[nH]c2ccccc12)C(=O)NCc1ccccc1 (Boc-Tyr-Arg-Trp-NHBn) |
| – | – | 6.32 | < 4.00 | – | – | < 4.00 | C[C@H](NC(=O)[C@@H](N)Cc1ccc(OCc2ccccc2)cc1)C(=O)N[C@@H](Cc1c[nH]c2ccccc12)C(=O)NCc1ccccc1 (H-Tyr(Bn)-Ala-Trp-NHBn) |
| – | – | 7.12 | 6.17 | – | – | 5.35 | CC(C)C[C@@H](C=O)NC(=O)[C@H](CC(C)C)NC(=O)[C@H](CC(C)C)NC(=O)OCc1ccccc1 [MG-132] (Cbz-Leu-Leu-Leu-aldehyde) |

| inhibition (Oryctolagus cuniculus [1]) [%] | Fold change (Oryctolagus cuniculus [2]) | pKi [3] | pKi [4] | inhibition (Oryctolagus cuniculus [5]) [%] | inhibition (Oryctolagus cuniculus [6]) [%] | pKi [7] | SMILES |
| --- | --- | --- | --- | --- | --- | --- | --- |
| – | – | 6.07 | < 4.00 | < 20 | – | 6.01 | NCCCC[C@H](NC(=O)[C@@H](N)Cc1ccc(OCc2ccccc2)cc1)C(=O)N[C@@H](Cc1c[nH]c2ccccc12)C(=O)Nc1ccc(O)cc1 |
| < 20 | – | < 4.00 | < 4.00 | < 20 | – | 4.16 | CNC(=O)[C@@H](Cc1c[nH]c2c(-c3ccc(C[C@H](NC(=O)OC(C)(C)C)C(=O)N[C@H](CC(C)C)C(=O)OC)cc3OCc3ccccc3)cccc12)NC(=O)OCc1ccccc1 |
| < 20 | 1.7 | < 4.00 | 4.26 | – | – | – | C[C@H](NC(=O)[C@H](Cc1ccc(OCc2ccccc2)cc1)NC(=O)OC(C)(C)C)C(=O)N[C@@H](Cc1c[nH]c2ccccc12)C(=O)NCc1ccccc1 (Boc-Tyr(Bn)-Ala-Trp-NHBn) |
| < 20 | 2 | < 4.00 | < 4.00 | < 20 | – | – | COC(=O)[C@H](Cc1c[nH]c2c(Br)cccc12)NC(=O)[C@H](CC(C)C)NC(=O)[C@H](Cc1ccc(OCc2ccccc2)c(I)c1)NC(=O)OC(C)(C)C |
| < 20 | 1.8 | < 4.00 | < 4.00 | – | – | – | COC(=O)[C@@H]1Cc2c[nH]c3c(cccc23)-c2ccc(cc2OC)C[C@H](NC(=O)OC(C)(C)C)C(=O)N[C@@H](CC(C)C)C(=O)N1 |
| < 20 | 6.8 | < 4.00 | < 4.00 | < 20 | – | – | C[C@H](NC(=O)[C@H](Cc1ccc(O)cc1)NC(=O)OC(C)(C)C)C(=O)N[C@@H](Cc1c[nH]c2ccccc12)C(=O)O (Boc-Tyr-Ala-Trp-OH) |
| – | – | 4.18 | < 4.00 | < 20 | – | < 4.00 | CC(C)(C)OC(=O)NCCCC[C@H](NC(=O)[C@H](Cc1ccc(OCc2ccccc2)cc1)NC(=O)OC(C)(C)C)C(=O)N[C@@H](Cc1c[nH]c2ccccc12)C(=O)Nc1ccc(O)cc1 |
| – | – | 4.23 | 4.13 | – | < 20 | < 4.00 | COC(=O)[C@H](Cc1c[nH]c2c(Br)cccc12)NC(=O)[C@H](C)NC(=O)[C@H](Cc1ccc(OC)c(I)c1)NC(=O)OC(C)(C)C |
| – | – | 5.65 | < 4.00 | < 20 | – | 5.95 | NCCCC[C@H](NC(=O)[C@@H](N)Cc1ccc(OCc2ccccc2)cc1)C(=O)N[C@@H](Cc1c[nH]c2ccccc12)C(=O)Nc1ccccc1 (H-Tyr(Bn)-Lys-Trp-NHPh) |
| – | 2.3 | 4.09 | 4.50 | – | – | – | CC(C)C[C@H](NC(=O)[C@H](Cc1ccc(OCc2ccccc2)cc1)NC(=O)OC(C)(C)C)C(=O)N[C@@H](Cc1c[nH]c2ccccc12)C(=O)NCCCCNC(=O)OC(C)(C)C |
| – | – | 4.23 | 4.52 | – | < 20 | < 4.00 | CNC(=O)[C@H](Cc1c[nH]c2c(Br)cccc12)NC(=O)[C@H](C)NC(=O)[C@H](Cc1ccc(OCc2ccccc2)c(I)c1)NC(=O)OC(C)(C)C |
| < 20 | 1.9 | < 4.00 | < 4.00 | < 20 | – | – | CC(C)C[C@H](NC(=O)[C@H](Cc1ccc(OCc2ccccc2)cc1)NC(=O)OC(C)(C)C)C(=O)N[C@@H](Cc1c[nH]c2ccccc12)C(=O)Nc1ccccc1 (Boc-Tyr(Bn)-Leu-Trp-NHPh) |
| – | 6 | 5.04 | 5.06 | – | – | – | COC(=O)[C@H](Cc1c[nH]c2ccccc12)NC(=O)[C@H](C)NC(=O)[C@H](Cc1ccc(O)cc1)NC(=O)OC(C)(C)C (Boc-Tyr-Ala-Trp-OMe) |
| – | 9.8 | 4.35 | < 4.00 | – | – | – | COC(=O)[C@H](Cc1c[nH]c2ccccc12)NC(=O)[C@H](C)NC(=O)[C@H](Cc1ccc(OCc2ccccc2)cc1)NC(=O)OC(C)(C)C (Boc-Tyr(Bn)-Ala-Trp-OMe) |
| < 20 | 1.5 | < 4.00 | < 4.00 | < 20 | – | – | C[C@H](NC(=O)[C@H](Cc1ccc(OCc2ccccc2)cc1)NC(=O)OC(C)(C)C)C(=O)N[C@@H](Cc1c[nH]c2ccccc12)C(=O)O (Boc-Tyr(Bn)-Ala-Trp-OH) |
| 20 | – | < 4.00 | < 4.00 | – | – | 4.67 | CNC(=O)[C@@H](Cc1c[nH]c2c(-c3ccc(C[C@H](NC(=O)OC(C)(C)C)C(=O)N[C@H](C)C(=O)OC)cc3OCc3ccccc3)cccc12)NC(=O)OCc1ccccc1 |
| – | – | < 4.00 | 4.63 | – | < 20 | < 4.00 | CC(C)(C)OC(=O)N[C@@H](Cc1ccc(OCc2ccccc2)cc1)C(=O)N[C@@H](CC(N)=O)C(=O)N[C@@H](Cc1c[nH]c2ccccc12)C(=O)Nc1ccc(O)cc1 |
